The source of these data is ChEMBL document CHEMBL3525913, “Metabolism-dependent inhibition of CYP3A4 by lapatinib: evidence for formation of a metabolic intermediate complex with a nitroso/oxime metabolite formed via a nitrone intermediate” (Drug Metab Dispos, 2013).

The subject of one data set is Liver microsome. As to the kind of experiment: Drug level in human liver microsomes treated with lapatinib at 50 uM by LC/MS/MS analysis. The data set is classed as ADME. The gist of the method:
(§1)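 Lapatinib 50 μM (added in DMSO) incubated 30 min at 37°C in 100 mM potassium phosphate pH 7.4 with HLM 1 mg/mL or recombinant CYP3A4+b5 / CYP3A5+b5 100 pmol/mL. Reaction started with NADPH 1 mM. Protein re-isolated by ultracentrifugation (100,000 x g, 4°C, 60 min), washed (KCl/EDTA), resuspended in phosphate buffer, ±2 mM ferricyanide 10 min 37°C, quenched with acetonitrile, then high-resolution LC/MS profiling.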

Another data set concerns the target Cytochrome P450 3A4 (Homo sapiens, UniProt P08684). The data set is described as follows: Activity of recombinant CYP3A4 (unknown origin) assessed as compound formation treated with lapatinib at 50 uM by LC/MS/MS analysis. The conditions noted are these: recombinant enzyme. The data set is classed as ADME. An outline of the steps:
as §1

The nature of data set [1]: Retention time of the compound by LC/MS/MS analysis relative to lapatinib. It counts as physicochemical. The gist of the method:
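Phenyl UPLC column (1.7 μm, 2.1 x 100 mm), 0.1% formic acid in water/acetonitrile, 0.4 mL/min. Gradient: 10% organic for 1 min, to 90% over 13 min, held 0.5 min. Detection by accurate-mass MS. Retention times expressed relative to lapatinib.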

Another data set has as its target Cytochrome P450 3A5 (Homo sapiens, UniProt P20815). As to the kind of experiment: Activity of recombinant CYP3A5 (unknown origin) assessed as compound formation treated with lapatinib at 50 uM by LC/MS/MS analysis. The data set is classed as ADME. The conditions noted are these: recombinant enzyme. The gist of the method: as §1

Sequence of Cytochrome P450 3A4 (P08684 whole entry): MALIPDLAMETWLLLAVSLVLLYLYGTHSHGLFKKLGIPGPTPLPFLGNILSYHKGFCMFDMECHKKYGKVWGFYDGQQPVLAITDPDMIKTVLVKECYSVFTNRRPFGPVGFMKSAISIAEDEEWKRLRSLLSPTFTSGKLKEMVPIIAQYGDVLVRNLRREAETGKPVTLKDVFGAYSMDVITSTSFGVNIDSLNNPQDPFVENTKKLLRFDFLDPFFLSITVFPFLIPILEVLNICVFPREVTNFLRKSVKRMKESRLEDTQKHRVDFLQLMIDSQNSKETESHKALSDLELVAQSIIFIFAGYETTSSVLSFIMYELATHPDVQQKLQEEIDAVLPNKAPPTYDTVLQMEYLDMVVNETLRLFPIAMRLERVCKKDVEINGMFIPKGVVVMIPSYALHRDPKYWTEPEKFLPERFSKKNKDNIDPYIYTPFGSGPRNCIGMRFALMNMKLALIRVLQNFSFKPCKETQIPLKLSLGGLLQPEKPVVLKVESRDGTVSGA
Sequence of Cytochrome P450 3A5 (P20815 whole entry): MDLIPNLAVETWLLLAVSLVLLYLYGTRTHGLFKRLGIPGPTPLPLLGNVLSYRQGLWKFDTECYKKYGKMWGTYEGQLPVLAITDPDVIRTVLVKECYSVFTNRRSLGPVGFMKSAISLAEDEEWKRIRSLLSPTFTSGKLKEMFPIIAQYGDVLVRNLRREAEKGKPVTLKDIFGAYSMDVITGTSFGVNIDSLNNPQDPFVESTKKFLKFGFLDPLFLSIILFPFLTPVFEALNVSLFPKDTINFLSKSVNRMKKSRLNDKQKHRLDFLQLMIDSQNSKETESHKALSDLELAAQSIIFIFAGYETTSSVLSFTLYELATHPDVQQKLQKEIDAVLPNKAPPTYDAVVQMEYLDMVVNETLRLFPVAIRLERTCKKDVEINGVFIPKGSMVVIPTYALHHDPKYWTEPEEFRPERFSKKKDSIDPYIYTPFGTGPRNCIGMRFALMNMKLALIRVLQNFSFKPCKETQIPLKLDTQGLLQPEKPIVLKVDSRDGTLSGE

With `CS(=O)(=O)CCNC(O)c1ccc(-c2ccc3ncnc(Nc4ccc(O)c(Cl)c4)c3c2)o1` (centres undefined), the Drug metabolism entry with Liver microsome, at Cytochrome P450 3A4 and on Cytochrome P450 3A5 was “metabolite_detected” each time. Further, in data set [1], the Ratio is 0.78.
